High-throughput results as filed in PubChem BioAssay.
VIM-2 inhibitor = VIM-2 metallo-beta-lactamase inhibitors, primary screen, biochemical, epi-absorbance readout, Pseudomonas aeruginosa enzyme; 290,000 tested, 0.89% active; purified VIM-2, nitrocefin hydrolysis, epi-absorbance fluorescence; AID 1527, 2009; inhibition, % at 5.6 µM;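 active = inhibition above the mean of all tested compounds plus 3 SD, cutoff set per screening run, cut at about 7.5% in these data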;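 note: red hydrolysis product quenches plate fluorescence so inhibitors raise well fluorescence; 0% = enzyme with DMSO and 100% = DMSO without enzyme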
RAD54 branch = inhibitors of human RAD54 branch migration, primary screen, biochemical, fluorescence, single point; DNA repair and recombination protein RAD54-like (Homo sapiens), Q92698; RAD54 Holliday junction branch migration, FAM/BHQ fluorescence; inhibition, % at 10.4 µM; 360,000 tested, 0.14% active;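 active = mean normalized replicate activity at least 40 and at least half of replicates scoring 40 or more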;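 note: 0% = median of neutral control wells and 100% = median of positive control wells; inhibitors cause a drop in the FAM fluorescence signal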
PvdQ inh = P. aeruginosa PvdQ acylase inhibitors, primary screen, biochemical, fluorescence, plate reader and imaging, single point. 340,000 tested, 0.063% active. purified PvdQ acylase. inhibition, % at 10 µM. AID 488965, 2010; in the data active = inhibition above about 30%, passing the limit was not always enough;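 note: 0% = vehicle neutral wells and 100% = reference inhibitor wells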
FID counter = compounds displacing fluorescent DNA intercalator, primary screen, artefact control for HCV NS3 helicase inhibitor project, biochemical, FID fluorescence; 290,000 tested, 0.17% active; AID 1845, 2009; inhibition, % at 7.9 µM; DNA fluorescent intercalator displacement; in the data active = inhibition above about 37%;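 note: 0% = vehicle and 100% = reference compound; higher means more ethidium bromide displaced from hairpin DNA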
IMP-1 inh-1 = IMP-1 metallo-beta-lactamase inhibitors, primary screen, biochemical, epi-absorbance readout, Pseudomonas aeruginosa enzyme; metallo-beta-lactamase IMP-1 (Pseudomonas aeruginosa); purified IMP-1, nitrocefin hydrolysis, epi-absorbance fluorescence; AID 1556, 2009; 290,000 tested, 0.45% active; inhibition, % at 5.6 µM;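 active = inhibition above the mean plus 3 SD of all compounds in the same screening run, cut at about 4.5% in these data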;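 note: 0% = IMP-1 with DMSO and 100% = DMSO wells lacking enzyme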
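system = purified recombinant IMP-1 beta-lactamase | amount = 0.2 nM IMP-1, as dispensed | medium = HEPES buffer pH 7.1 with ZnSO4 and Brij 35 | times = 25 °C, 15 min preincubation, 25 min reaction | detection = plate fluorescence quenching by hydrolysis product, ex 480/em 530 nm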
IMP-1 inh-2 = IMP-1 metallo-beta-lactamase inhibitors, confirmation, selectivity assay for selective VIM-2 inhibitor project, biochemical, epi-absorbance readout, triplicate; shares compounds with VIM-2 inhibitor; purified IMP-1, nitrocefin hydrolysis, epi-absorbance fluorescence; inhibition, % at 5.6 µM; 1,300 tested, under 10 active; AID 1856, 2009; call rule not given here;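 note: 0% = enzyme with vehicle and 100% = vehicle without enzyme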
VIM-2 FRET ctr = VIM-2 inhibitors in FRET format, confirmation, artefact control for selective VIM-2 inhibitor project, biochemical, epi-absorbance artifact exclusion; purified VIM-2, CCF2 FRET substrate hydrolysis; shares compounds with VIM-2 inhibitor; inhibition, % at 5.6 µM; 1,300 tested, 23% active;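 active = inhibition above the mean of all tested compounds plus 3 SD, cut at about 19% in these data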;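 note: 0% = VIM-2 plus DMSO and 100% = no enzyme wells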
TEM-1 inh = TEM-1 serine beta-lactamase inhibitors, counter-screen for VIM-2 inhibitor project, biochemical, epi-absorbance, HTS. shares compounds with VIM-2 inhibitor. Purified TEM-1, nitrocefin hydrolysis, epi-absorbance fluorescence. inhibition, % at 5.6 µM. 1,300 tested, 3% active;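 active = inhibition above that campaign's mean inhibition plus 3 SD, cut at about 0.46% in these data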;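 note: 0% = TEM-1 with DMSO and 100% = TEM-1 with 100 µM potassium clavulanate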
Target sequence (P62593 whole entry, looked up): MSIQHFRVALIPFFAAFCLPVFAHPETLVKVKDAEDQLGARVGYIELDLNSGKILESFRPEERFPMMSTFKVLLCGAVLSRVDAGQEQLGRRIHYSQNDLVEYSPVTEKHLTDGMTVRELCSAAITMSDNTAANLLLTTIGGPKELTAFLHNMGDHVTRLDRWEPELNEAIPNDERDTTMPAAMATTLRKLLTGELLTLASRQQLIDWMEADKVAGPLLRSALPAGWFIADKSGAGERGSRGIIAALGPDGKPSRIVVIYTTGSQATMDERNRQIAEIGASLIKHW
VIM-2 confirm 2 = VIM-2 metallo-beta-lactamase inhibitors, confirmation, biochemical, epi-absorbance, hits shared with IMP-1 screen; shares compounds with VIM-2 inhibitor; 1,300 tested, 96% active; purified VIM-2, nitrocefin hydrolysis; inhibition, % at 5.6 µM;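 active = inhibition of the VIM-2 beta-lactamase enzyme above about 11% from the earlier first-round screen, limit read from the data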;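 note: 0% = VIM-2 with DMSO and 100% = buffer wells without enzyme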
An asterisk follows results filed as active. Sampled rows, rich in hits. Any-hit rate of the full collection: about 1%.

For Cc1c(OCc2ccc(C(=O)O)o2)ccc2c3c(c(=O)oc12)CCC3 the results were VIM-2 inhibitor 6.2, RAD54 branch -8.3, PvdQ inh -6.9, FID counter -27.4 and IMP-1 inh-1 -0.5.
`C/C=C/c1ccc2c(c1)O[C@@H](CN(C)C(=O)Nc1ccc(F)cc1)[C@@H](C)CN([C@@H](C)CO)S2(=O)=O` gave RAD54 branch -1.9.
For CC(Oc1cc2oc(=O)c3c(c2cc1Cl)CCC3)C(=O)NCc1ccncc1 (stereo not given) the results were VIM-2 inhibitor 15.9*, RAD54 branch -2.0, PvdQ inh -5.9, FID counter -23.4, IMP-1 inh-1 0.3, IMP-1 inh-2 -2.2, VIM-2 FRET ctr 4.0, TEM-1 inh -5.7 and VIM-2 confirm 2 22.4*.
`NS(=O)(=O)c1ccc(NC(=O)CCC(=O)c2cccs2)cc1` gave VIM-2 inhibitor 0.1, RAD54 branch 4.0, PvdQ inh 8.6, FID counter 1.0 and IMP-1 inh-1 1.5.
`COc1ccc(COCC(O)CN2CCC(CN3C(=O)c4cccc5cccc(c45)C3=O)CC2)cc1OC` (stereo not given) gave VIM-2 inhibitor 14.2*, PvdQ inh -16.2, FID counter 12.3, IMP-1 inh-1 -2.6, IMP-1 inh-2 -4.1, VIM-2 FRET ctr 2.7, TEM-1 inh -8.3 and VIM-2 confirm 2 27.3*.
O=C(CSc1ccccc1)Nc1ccccc1C(=O)O was read as VIM-2 inhibitor -0.5, RAD54 branch -3.6, PvdQ inh -0.3, FID counter -0.2 and IMP-1 inh-1 -4.2.
`CCNC(=O)[C@@H]1[C@@H](CO)[C@@H]2Cn3c(ccc(C4=CCCC4)c3=O)[C@@H]2N1CC1CC1` gave RAD54 branch -4.2.
Screening Cc1c(C)c2cc(Cl)c(OCC(=O)NC3CC(C)(C)NC(C)(C)C3)cc2oc1=O returned VIM-2 inhibitor 15.9*, RAD54 branch 2.4, PvdQ inh -6.5, FID counter 8.9, IMP-1 inh-1 -0.5, IMP-1 inh-2 -2.7, VIM-2 FRET ctr 3.1, TEM-1 inh -5.3 and VIM-2 confirm 2 21.6*.
For COc1ccc(Cc2nnc(NC(=O)C3CCCO3)s2)cc1OC (stereo not given) the results were VIM-2 inhibitor 56.0*, RAD54 branch 2.5, PvdQ inh -8.9, FID counter -4.0, IMP-1 inh-1 -1.8, IMP-1 inh-2 -2.2, VIM-2 FRET ctr -0.5, TEM-1 inh -1.7 and VIM-2 confirm 2 6.3.
O=C(CSc1cn[nH]n1)Nc1ccccc1C(=O)O was read as VIM-2 inhibitor 20.4*, RAD54 branch -1.1, PvdQ inh -6.3, FID counter -2.1, IMP-1 inh-1 -1.5, IMP-1 inh-2 -1.9, VIM-2 FRET ctr 39.8*, TEM-1 inh -3.5 and VIM-2 confirm 2 22.6*.
Screening Oc1ccc(Oc2ccc3c(C(F)(F)F)cc(C(F)(F)F)nc3n2)cc1 returned VIM-2 inhibitor 12.5*, RAD54 branch 7.4, PvdQ inh -15.5, FID counter -9.2, IMP-1 inh-1 -0.5, IMP-1 inh-2 -2.8, VIM-2 FRET ctr -0.6, TEM-1 inh -6.3 and VIM-2 confirm 2 28.1*.
`C[C@H](CO)N1C[C@H](C)[C@H](CN(C)C)Oc2ccc(NC(=O)Cc3ccccc3)cc2C1=O` gave RAD54 branch 18.1.
`C[C@H](CO)N1C[C@H](C)[C@@H](CN(C)C(=O)Nc2cccc3ccccc23)OCCCC[C@H](C)Oc2ccc(NS(=O)(=O)c3ccc(F)cc3)cc2C1=O` gave RAD54 branch -3.9.
For COc1ccc(Nc2cc(C)nc3ccc(C)cc23)cc1 the results were RAD54 branch 30.7.
Screening C[C@@H]1CN([C@@H](C)CO)C(=O)Cc2cc(NC(=O)Nc3ccc(F)cc3)ccc2O[C@@H]1CN(C)CC1CCCCC1 returned RAD54 branch -10.2.
`Oc1c(Cl)cc(CN2CCCCC2)c2cccnc12` gave VIM-2 inhibitor 14.6*, RAD54 branch -2.1, PvdQ inh -12.0, FID counter -6.4, IMP-1 inh-1 -2.3, IMP-1 inh-2 -3.6, VIM-2 FRET ctr 3.9, TEM-1 inh -5.9 and VIM-2 confirm 2 17.3*.
Screening Cn1c(=O)[nH]c(=O)c2c1nc(NCCCn1ccnc1)n2CCOc1ccccc1 returned VIM-2 inhibitor 20.6*, PvdQ inh -3.1, FID counter 2.0, IMP-1 inh-1 0.3, IMP-1 inh-2 -3.0, VIM-2 FRET ctr -5.0, TEM-1 inh -5.5 and VIM-2 confirm 2 33.4*.
For O=C(OCc1ccccc1)C1=[N+]([O-])OC(C(=O)OCc2ccccc2)C1c1c[nH]c2ccccc12 (stereo not given) the results were VIM-2 inhibitor 13.1*, PvdQ inh -26.9, FID counter -9.5, IMP-1 inh-1 -1.2, IMP-1 inh-2 -1.5, VIM-2 FRET ctr -6.8, TEM-1 inh -0.3 and VIM-2 confirm 2 3.6.
Screening COc1ccc(CN(C)C[C@H]2OCCCC[C@@H](C)Oc3ccc(NC(=O)Nc4c(C)noc4C)cc3C(=O)N([C@H](C)CO)C[C@H]2C)cc1 returned RAD54 branch 5.1.
For Cc1ccc2c(c1)c1nnc(SCC(=O)NC3CC3)nc1n2C the results were VIM-2 inhibitor 16.6*, RAD54 branch 0.1, PvdQ inh -15.3, FID counter -14.5, IMP-1 inh-1 -2.6, IMP-1 inh-2 -1.9, VIM-2 FRET ctr -0.9, TEM-1 inh -4.7 and VIM-2 confirm 2 27.9*.
`Cc1cccc2sc(NC(=O)C3CSC4(C)CCC(=O)N34)nc12` (stereo not given) gave VIM-2 inhibitor -3.0, RAD54 branch -18.3, PvdQ inh -9.7, FID counter -36.3 and IMP-1 inh-1 -1.2.
C=C(c1cccc2ccccc12)P(=O)(O)O was read as VIM-2 inhibitor 35.0*, RAD54 branch -5.2, PvdQ inh -5.6, FID counter 5.6, IMP-1 inh-1 -0.4, IMP-1 inh-2 -3.3, VIM-2 FRET ctr 62.5*, TEM-1 inh -6.3 and VIM-2 confirm 2 44.4*.
